Test results as given in ChEMBL document CHEMBL1126317, “2-(aminoalkyl)-5-nitropyrazolo[3,4,5-kl]acridines, a new class of anticancer agents” (1992).
Active and inactive are the calls of the source. The rule behind the calls is not given here.

Legend:
Mus musculus [1] = assay: In vivo antitumor activity of the compound(ip, 3.12 mg/kg for 5 days) against CD2F1 mice implanted intraperitoneally with P388 leukemia cells; Day 30 survivors=2/6; type: functional; conditions: route intraperitoneal
Mus musculus [2] = assay: In vivo antitumor activity of the compound(ip, 3.12 mg/kg for 5 days) against CD2F1 mice implanted intraperitoneally with P388 leukemia cells.; type: functional; conditions: route intraperitoneal
L1210 [3] = assay: In vitro antitumor activity against L1210 leukemia cell line.; type: functional; conditions: Mus musculus, read-out: ID50 (the source's name)
Mus musculus [4] = assay: In vivo antitumor activity of the compound(ip, 100 mg/kg for 5 days) against CD2F1 mice implanted intraperitoneally with P388 leukemia cells.; type: functional; conditions: route intraperitoneal
Mus musculus [5] = assay: In vivo antitumor activity of the compound(ip, 12.5 mg/kg for 5 days) against CD2F1 mice implanted intraperitoneally with P388 leukemia cells.; type: functional; conditions: route intraperitoneal
Mus musculus [6] = assay: In vivo antitumor activity of the compound(ip, 200 mg/kg for 5 days) against CD2F1 mice implanted intraperitoneally with P388 leukemia cells.; type: functional; conditions: route intraperitoneal
Mus musculus [7] = assay: In vivo antitumor activity of the compound(ip, 50 mg/kg for 5 days) against CD2F1 mice implanted intraperitoneally with P388 leukemia cells.; type: functional; conditions: route intraperitoneal
Mus musculus [8] = assay: In vivo antitumor activity of the compound(ip, 3.12 mg/kg for 5 days) against CD2F1 mice implanted intraperitoneally with P388 leukemia cells; Day 30 survivors=3/6; type: functional; conditions: route intraperitoneal
HCT-8 [9] = assay: In vitro antitumor activity against HCT-8 colon cancer cell line.; type: functional; conditions: Homo sapiens, read-out: ID50 (the source's name)
[10] = Ratio of the ID50's showing antitumor activity against HCT-8 and L1210 leukemia cell lines.; type: functional
Summary of the method: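 Ratio taken as ID50 in HCT-8 cells divided by ID50 in L1210 cells, both ID50s expressed as molar concentrations.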

HCT-8 [11] = assay: In vitro antitumor activity against HCT-8 human colon line; IA= Inactive; type: functional, cell-based
L1210 [12] = assay: In vitro antitumor activity against L1210 leukemia cell line; IA= Inactive; type: functional, cell-based; conditions: Mus musculus
Mus musculus [13] = assay: In vivo antitumor activity of the compound(ip, 25 mg/kg for 5 days) against CD2F1 mice implanted intraperitoneally with P388 leukemia cells.; type: functional; conditions: route intraperitoneal
Mus musculus [14] = assay: In vivo antitumor activity of the compound(ip, 12.5 mg/kg for 5 days) against CD2F1 mice implanted intraperitoneally with P388 leukemia cells; Day 30 survivors=1/6; type: functional; conditions: route intraperitoneal
Mus musculus [15] = assay: In vivo antitumor activity of the compound(ip, 6.25 mg/kg for 5 days) against CD2F1 mice implanted intraperitoneally with P388 leukemia cells; Day 30 survivors=1/6; type: functional; conditions: route intraperitoneal
Mus musculus [16] = assay: In vivo antitumor activity of the compound(ip, 3.13 mg/kg for 5 days) against CD2F1 mice implanted intraperitoneally with P388 leukemia cells.; type: functional; conditions: route intraperitoneal
Mus musculus [17] = assay: In vivo antitumor activity of the compound(ip, 25 mg/kg for 5 days) against CD2F1 mice implanted intraperitoneally with P388 leukemia cells; Day 30 survivors=2/6; type: functional; conditions: route intraperitoneal
Mus musculus [18] = assay: In vivo antitumor activity of the compound(ip, 6.25 mg/kg for 5 days) against CD2F1 mice implanted intraperitoneally with P388 leukemia cells.; type: functional; conditions: route intraperitoneal
Mus musculus [19] = assay: In vivo antitumor activity of the compound(ip, 50 mg/kg for 5 days) against CD2F1 mice implanted intraperitoneally with P388 leukemia cells; Day 30 survivors=3/6; type: functional; conditions: route intraperitoneal
Mus musculus [20] = assay: In vivo antitumor activity of the compound(ip, 50 mg/kg for 5 days) against CD2F1 mice implanted intraperitoneally with P388 leukemia cells; Day 30 survivors=1/6; type: functional; conditions: route intraperitoneal

## CN(C)CCN1Nc2c3cc(O)ccc3nc3c([N+](=O)[O-])ccc1c23.CS(=O)(=O)O
Mus musculus [1]
  Activity: 2
Mus musculus [2]
  T/C: 228%
L1210 [3]
  IC50: 2.7 nM

## COc1cc(OC)c2c(c1)-c1nn(CCN(C)C)c3ccc([N+](=O)[O-])c(c13)N2
L1210 [3]
  IC50: 210 nM

## CCN(CC)CCN1Nc2c3cc(OC)c(OC)cc3nc3c([N+](=O)[O-])ccc1c23.CS(=O)(=O)O
Mus musculus [4]
  T/C: 126%
L1210 [3]
  IC50: 1100 nM

## CCN(CC)CCN1Nc2c3ccc(OCc4ccccc4)cc3nc3c([N+](=O)[O-])ccc1c23.CS(=O)(=O)O
Mus musculus [5]
  T/C: 87%
L1210 [3]
  IC50: 180 nM

## CCN(CC)CCN1Nc2c3c(O)cccc3nc3c([N+](=O)[O-])ccc1c23.CS(=O)(=O)O
L1210 [3]
  IC50: 600 nM
Mus musculus [6]
  T/C: 117%

## C=CCOc1ccc2nc3c([N+](=O)[O-])ccc4c3c(c2c1)NN4CCCN(C)C.CS(=O)(=O)O
Mus musculus [5]
  T/C: 221%
L1210 [3]
  IC50: 2200 nM

## CCOc1ccc2c(c1)-c1nn(CCCN(C)C)c3ccc([N+](=O)[O-])c(c13)N2.CS(=O)(=O)O
Mus musculus [5]
  T/C: 236%
L1210 [3]
  IC50: 220 nM

## CCN(CC)CCN1Nc2c3cc(O)c(Cl)cc3nc3c([N+](=O)[O-])ccc1c23.CS(=O)(=O)O
Mus musculus [7]
  T/C: 125%
L1210 [3]
  IC50: 150 nM

## CN(C)CCCN1Nc2c3cc(O)ccc3nc3c([N+](=O)[O-])ccc1c23.CS(=O)(=O)O
Mus musculus [8]
  Activity: 3
Mus musculus [2]
  T/C: 270%
L1210 [3]
  IC50: 1.8 nM
HCT-8 [9]
  IC50: 12 nM
[10]
  Ratio: 6.7

## CCN(CC)CCOc1ccc2c(c1)-c1nn(CCN(CC)CC)c3ccc([N+](=O)[O-])c(c13)N2.CS(=O)(=O)O
Mus musculus [7]
  T/C: 118%
L1210 [3]
  IC50: 500 nM

## COc1ccc2c(c1)-c1nn(CCCl)c3ccc([N+](=O)[O-])c(c13)N2
HCT-8 [11]
  ID50: inactive
L1210 [12]
  ID50: inactive

## CCN(CC)CCN1Nc2c3cc(SC)ccc3nc3c([N+](=O)[O-])ccc1c23.CS(=O)(=O)O
Mus musculus [7]
  T/C: 114%
L1210 [3]
  IC50: 1100 nM
HCT-8 [9]
  IC50: 350 nM
[10]
  Ratio: 0.32

## COc1ccc2c(c1)-c1nn(CCN3CCCC3)c3ccc([N+](=O)[O-])c(c13)N2.CS(=O)(=O)O
L1210 [3]
  IC50: 160 nM
Mus musculus [13]
  T/C: 211%

## CCN(CC)CCN1Nc2c3cc(C)ccc3nc3c([N+](=O)[O-])ccc1c23.CS(=O)(=O)O
Mus musculus [4]
  T/C: 136%
L1210 [3]
  IC50: 860 nM

## CCOc1ccc2c(c1)-c1nn(CCN(C)C)c3ccc([N+](=O)[O-])c(c13)N2.CS(=O)(=O)O
Mus musculus [14]
  Activity: 1

## CCN(CC)CCN1Nc2c3cc4c(cc3nc3c([N+](=O)[O-])ccc1c23)OCO4.CS(=O)(=O)O
Mus musculus [7]
  T/C: 173%
L1210 [3]
  IC50: 160 nM

## CCCCOc1ccc2c(c1)-c1nn(CCN(CC)CC)c3ccc([N+](=O)[O-])c(c13)N2.CS(=O)(=O)O
Mus musculus [5]
  T/C: 209%
L1210 [3]
  IC50: 12 nM

## CC(=O)Oc1ccc2nc3c([N+](=O)[O-])ccc4c3c(c2c1)NN4CCCN(C)C.CS(=O)(=O)O
Mus musculus [1]
  Activity: 2
Mus musculus [2]
  T/C: 252%
L1210 [3]
  IC50: 1.9 nM

## CCN(CC)CCN1Nc2c3cc(OCc4ccccc4)ccc3nc3c([N+](=O)[O-])ccc1c23.CS(=O)(=O)O
Mus musculus [7]
  T/C: 200%
L1210 [3]
  IC50: 27 nM

## CCCC(=O)Oc1ccc2c(c1)-c1nn(CCN(CC)CC)c3ccc([N+](=O)[O-])c(c13)N2.CS(=O)(=O)O
L1210 [3]
  IC50: 4.3 nM
Mus musculus [15]
  Activity: 1

## CCOC(=O)Oc1ccc2c(c1)-c1nn(CCN(CC)CC)c3ccc([N+](=O)[O-])c(c13)N2.CS(=O)(=O)O
Mus musculus [16]
  T/C: 243%

## CN(C)CCCN1Nc2c3ccc(O)cc3nc3c([N+](=O)[O-])ccc1c23.Cl
Mus musculus [7]
  T/C: 140%
L1210 [3]
  IC50: 6700 nM

## CCN(CC)CCN1Nc2c3cccc(OC)c3nc3c([N+](=O)[O-])ccc1c23.CS(=O)(=O)O
Mus musculus [4]
  T/C: 111%
L1210 [3]
  IC50: 640 nM

## CCN(CC)CCN1Nc2c3c(OC)cc(OC)cc3nc3c([N+](=O)[O-])ccc1c23.CS(=O)(=O)O
Mus musculus [7]
  T/C: 94%
L1210 [3]
  IC50: 490 nM

## COc1ccc2c(c1)-c1nn(CCCN(C)C)c3ccc([N+](=O)[O-])c(c13)N2.CS(=O)(=O)O
Mus musculus [17]
  Activity: 2
[10]
  Ratio: 0.33

## CS(=O)(=O)O.O=[N+]([O-])c1ccc2c3c(nn2CCN2CCCC2)-c2cc(O)ccc2Nc13
Mus musculus [2]
  T/C: 250%
L1210 [3]
  IC50: 3 nM

## CC(=O)Oc1ccc2nc3c([N+](=O)[O-])ccc4c3c(c2c1)NN4CCN(C)C.CS(=O)(=O)O
Mus musculus [8]
  Activity: 3
Mus musculus [2]
  T/C: 265%
L1210 [3]
  IC50: 1.2 nM

## CCN(CC)CCN1Nc2c3ccc(O)cc3nc3c([N+](=O)[O-])ccc1c23.CS(=O)(=O)O
L1210 [3]
  IC50: 83 nM
Mus musculus [13]
  T/C: 130%

## CCN(CC)CCN1Nc2c3ccccc3nc3c([N+](=O)[O-])ccc1c23.CS(=O)(=O)O
L1210 [3]
  IC50: 190 nM
Mus musculus [18]
  T/C: 165%

## CN(C)CCN1Nc2c3cc(N(C)C)ccc3nc3c([N+](=O)[O-])ccc1c23.CS(=O)(=O)O
L1210 [3]
  IC50: 600 nM
Mus musculus [13]
  T/C: 189%

## COc1ccc2c(c1Cl)-c1nn(CCCN(C)C)c3ccc([N+](=O)[O-])c(c13)N2.CS(=O)(=O)O
L1210 [3]
  IC50: 100 nM
Mus musculus [15]
  Activity: 1
Mus musculus [18]
  T/C: 221%

## CCCOc1ccc2c(c1)-c1nn(CCN(CC)CC)c3ccc([N+](=O)[O-])c(c13)N2.CS(=O)(=O)O
L1210 [3]
  IC50: 460 nM
Mus musculus [17]
  Activity: 2
Mus musculus [13]
  T/C: 273%

## CCCCOc1ccc2c(c1)-c1nn(CCNCCO)c3ccc([N+](=O)[O-])c(c13)N2.CS(=O)(=O)O
Mus musculus [5]
  T/C: 175%
L1210 [3]
  IC50: 650 nM

## CCOc1ccc2c(c1)-c1nn(CCN(CC)CC)c3ccc([N+](=O)[O-])c(c13)N2.CS(=O)(=O)O
Mus musculus [5]
  T/C: 220%
L1210 [3]
  IC50: 790 nM

## COc1ccc2c(c1)-c1nn(CCO)c3ccc([N+](=O)[O-])c(c13)N2
L1210 [12]
  ID50: inactive

## COc1ccc2c(c1)-c1nn(CCNCCO)c3ccc([N+](=O)[O-])c(c13)N2
L1210 [3]
  IC50: 450 nM

## COc1ccc2c(c1)-c1nn(CCN(C)C)c3ccc([N+](=O)[O-])c(c13)N2.CS(=O)(=O)O
Mus musculus [19]
  Activity: 3
L1210 [3]
  IC50: 400 nM

## Cl.O=[N+]([O-])c1ccc2c3c(c4ccccc4nc13)NN2CCNCCO
L1210 [3]
  IC50: 220 nM
Mus musculus [13]
  T/C: 235%

## CCNCCN1Nc2c3cc(OC)ccc3nc3c([N+](=O)[O-])ccc1c23.CS(=O)(=O)O
Mus musculus [7]
  T/C: 240%
L1210 [3]
  IC50: 210 nM
HCT-8 [9]
  IC50: 120 nM
Mus musculus [20]
  Activity: 1
[10]
  Ratio: 0.57

## CCN(CC)CCCN1Nc2c3cc(OC)ccc3nc3c([N+](=O)[O-])ccc1c23.CS(=O)(=O)O
L1210 [3]
  IC50: 1300 nM
Mus musculus [13]
  T/C: 210%

## CN(C)CCCN1Nc2c3ccccc3nc3c([N+](=O)[O-])ccc1c23.CS(=O)(=O)O
Mus musculus [5]
  T/C: 214%
L1210 [3]
  IC50: 190 nM
Mus musculus [14]
  Activity: 1

## CCN(CC)CCN1Nc2c3cc(OC)c(Cl)cc3nc3c([N+](=O)[O-])ccc1c23.CS(=O)(=O)O
L1210 [3]
  IC50: 270 nM
Mus musculus [13]
  T/C: 112%

## CN(C)CCN1Nc2c3cc(OC(=O)C(C)(C)C)ccc3nc3c([N+](=O)[O-])ccc1c23.CS(=O)(=O)O
Mus musculus [1]
  Activity: 2
Mus musculus [2]
  T/C: 236%
L1210 [3]
  IC50: 2.9 nM

## Cc1ccc2c(c1)-c1nn(CCNCCO)c3ccc([N+](=O)[O-])c(c13)N2.Cl
Mus musculus [7]
  T/C: 115%

## CCN(CC)CCN1Nc2c3cc(OC)cc(OC)c3nc3c([N+](=O)[O-])ccc1c23.CS(=O)(=O)O
Mus musculus [7]
  T/C: 88%
L1210 [3]
  IC50: 760 nM
